Experimental data reported in ChEMBL document CHEMBL3045425, “Isolation and identification of precocenes and piperitone from essential oils as specific inhibitors of trichothecene production by Fusarium graminearum” (J Agric Food Chem, 2009).
Activity calls are given as the source filed them. The calls are words filed in the database; no cut-off is given here.

Columns and labels:
[1] = test system: Fusarium graminearum; assay type: functional, organism-based
[2] = test system: Fusarium graminearum; test: Growth inhibition of Fusarium graminearum assessed as mycelial weight at 26.5 degC after 7 days; assay type: organism-based; details: in vivo, 168 h
In short: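 Methanolic sample added to 5 mL SYEP (sucrose 5%, yeast extract 0.1%, polypeptone 0.1%), final methanol 0.3%. Inoculated with 1 × 10^5 spores/tube and shaken at 300 rpm, 26.5 °C, for 7 days. Mycelia were collected on cheesecloth, washed with water, dried at 100 °C for 3 h and weighed.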

[3] = test system: Fusarium graminearum; test: Downregulation of Tri5 gene expression in Fusarium graminearum at 3 to 30 uM at 26.5 degC measured after 48 to 144 hr by quantitative-RT-PCR analysis; assay type: functional, organism-based
In short: (§1)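 SYEP liquid medium (5 mL/tube) inoculated with 1 × 10^5 spores and shaken at 300 rpm, 26.5 °C, with or without compound at 3 or 30 µM, for 48, 96 or 144 h. Total RNA was taken from the mycelia. SYBR Green real-time RT-PCR was run on cDNA from 0.005 µg RNA: 95 °C 10 min, then 40 cycles of 95 °C 15 s / 60 °C 1 min. β-tubulin mRNA was the reference; n = 3.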

[4] = test system: Fusarium graminearum; test: Effect on deoxynivalenol synthetic pathway intermediates accumulation in Fusarium graminearum at 30 uM by TLC analysis; assay type: functional, organism-based
In short: (§2)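 Pooled broth (5 × 10 mL) was split into filtrate and mycelia. Filtrate was extracted with ethyl acetate and mycelia with methanol. n-Hexane and ethyl acetate fractions were examined spectroscopically for intermediate signals such as trichodiene.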

[5] = test system: Fusarium graminearum; assay type: functional, organism-based; remark: listed apart in the source
[6] = test system: Fusarium graminearum; test: Downregulation of Tri6 gene expression in Fusarium graminearum at 26.5 degC measured after 48 to 96 hr by quantitative-RT-PCR analysis; assay type: functional, organism-based
In short: as §1

[7] = test system: Fusarium graminearum; test: Downregulation of Tri10 gene expression in Fusarium graminearum at 26.5 degC measured after 48 to 96 hr by quantitative-RT-PCR analysis; assay type: functional, organism-based
In short: as §1

[8] = test system: Fusarium graminearum; test: Downregulation of Tri4 gene expression in Fusarium graminearum at 3 to 30 uM at 26.5 degC measured after 48 to 144 hr by quantitative-RT-PCR analysis; assay type: functional, organism-based
In short: as §1

[9] = test system: Fusarium graminearum; test: microbe, parasite or virus in culture; assay type: functional, organism-based; details: 168 h
[10] = test system: Fusarium graminearum; test: Downregulation of Tri6 gene expression in Fusarium graminearum at 300 to 1000 uM measured after 72 hr by quantitative-RT-PCR analysis; assay type: functional, organism-based
In short: (§3)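 Spores (1 × 10^5/tube) grown in 5 mL SYEP medium with shaking at 300 rpm, 26.5 °C, for 72 h, with or without compound at 300 or 1000 µM. Mycelial total RNA was used for SYBR Green qRT-PCR on cDNA from 0.005 µg RNA: 95 °C 10 min, then 40 cycles of 95 °C 15 s / 60 °C 1 min. Normalised to β-tubulin mRNA; n = 3.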

[11] = test system: Fusarium graminearum; test: Downregulation of Tri10 gene expression in Fusarium graminearum at 300 to 1000 uM measured after 72 hr by quantitative-RT-PCR analysis; assay type: functional, organism-based
In short: as §3

[12] = test system: Fusarium graminearum; test: Effect on deoxynivalenol synthetic pathway intermediates accumulation in Fusarium graminearum at 1000 uM by TLC analysis; assay type: functional, organism-based
In short: as §2

[13] = test system: Fusarium graminearum; test: Downregulation of Tri4 gene expression in Fusarium graminearum at 300 to 1000 uM measured after 72 hr by quantitative-RT-PCR analysis; assay type: functional, organism-based
In short: as §3

[14] = test system: Fusarium graminearum; test: Downregulation of Tri5 gene expression in Fusarium graminearum at 300 to 1000 uM measured after 72 hr by quantitative-RT-PCR analysis; assay type: functional, organism-based
In short: as §3

[15] = test system: Fusarium graminearum; test: microbe, parasite or virus in culture; assay type: functional
[16] = test system: Fusarium graminearum; test: microbe, parasite or virus in culture; assay type: functional; remark: listed apart in the source
[17] = test system: Fusarium culmorum; test: Inhibition of 3-acetyldeoxynivalenol production by Fusarium culmorum in liquid culture; assay type: functional, organism-based

Structure (SMILES) | IC50 [1] [ppm] | Activity [2] | inhibition [3] | Activity [4] | IC50 [5] [ppm] | inhibition [6] | inhibition [7] | inhibition [8] | IC50 [9] [µM] | inhibition [10] | inhibition [11] | Activity [12] | inhibition [13] | inhibition [14] | inhibition at 5.7 ppm [15] [%] | inhibition at 152 ppm [16] [%] | IC50 [17] [µM]
COc1cc2c(cc1OC)OC(C)(C)C=C2 [PROCOCENE II] | 2 | Non-toxic | Active | inactive | 0.36 | Dose-dependent effect | Dose-dependent effect | Active | 1.2 | – | – | – | – | – | – | – | –
CC1=CC(=O)[C@@H](C(C)C)CC1 [(-)-PIPERITONE] | – | Non-toxic | – | – | 61.2 | – | – | – | 306 | Active | Active | inactive | Active | Active | 20 | 25 | –
CC(=O)c1cccc2oc(=O)[nH]c12 [4-ACETYL-2-BENZOXAZOLINONE] | – | – | – | – | – | – | – | – | – | – | – | – | – | – | – | – | 4
COc1ccc2c(c1)OC(C)(C)C=C2 [PROCOCENE I] | – | – | – | – | 1.3 | – | – | – | 16.6 | – | – | – | – | – | 20 | 25 | –
